The source of these data is PMC5648609 (Xenobiotica; the fate of foreign compounds in biological …, 2017).

Marks after values point to notes of the source that are not given here.

Data set [1] addresses T1, hOCT1 (Homo sapiens, UniProt O15245).
T1 sequence (O15245 1-554): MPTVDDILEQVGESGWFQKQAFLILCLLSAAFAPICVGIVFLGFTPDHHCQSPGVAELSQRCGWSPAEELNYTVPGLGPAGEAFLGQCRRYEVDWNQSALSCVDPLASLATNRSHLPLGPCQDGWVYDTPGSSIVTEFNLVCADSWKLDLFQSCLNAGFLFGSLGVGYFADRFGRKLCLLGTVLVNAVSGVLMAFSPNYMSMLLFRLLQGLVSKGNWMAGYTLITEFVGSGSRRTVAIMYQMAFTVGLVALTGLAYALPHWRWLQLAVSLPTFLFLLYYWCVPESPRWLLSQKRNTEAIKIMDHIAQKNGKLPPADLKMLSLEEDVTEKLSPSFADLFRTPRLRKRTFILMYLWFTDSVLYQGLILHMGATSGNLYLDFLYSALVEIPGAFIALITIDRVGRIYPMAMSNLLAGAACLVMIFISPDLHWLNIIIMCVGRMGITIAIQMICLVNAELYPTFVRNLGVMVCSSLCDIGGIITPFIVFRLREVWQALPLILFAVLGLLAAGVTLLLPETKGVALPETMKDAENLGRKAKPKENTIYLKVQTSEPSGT
In words: ASP+-based fluorescence uptake inhibition assay, hOCT1. The data set is classed as cell-based.

The subject of data set [2] is hOCT2 stably transfected HEK293 cells. The data set can be described thus: MTT cytotoxicity assay, hOCT2 cells. It is filed as cell-based, human. Particulars: for TC50 OCT2: MTT, 72 h, hOCT2 HEK293 cells, mean±SD of six experiments; for Fold increase over pcDNA5 OCT2: ratio of TC50 pcDNA5 to TC50 hOCT2 cells.
Data set [3] concerns the target T2, hOCT2 (Homo sapiens, UniProt O15244).
T2 sequence (O15244 1-555): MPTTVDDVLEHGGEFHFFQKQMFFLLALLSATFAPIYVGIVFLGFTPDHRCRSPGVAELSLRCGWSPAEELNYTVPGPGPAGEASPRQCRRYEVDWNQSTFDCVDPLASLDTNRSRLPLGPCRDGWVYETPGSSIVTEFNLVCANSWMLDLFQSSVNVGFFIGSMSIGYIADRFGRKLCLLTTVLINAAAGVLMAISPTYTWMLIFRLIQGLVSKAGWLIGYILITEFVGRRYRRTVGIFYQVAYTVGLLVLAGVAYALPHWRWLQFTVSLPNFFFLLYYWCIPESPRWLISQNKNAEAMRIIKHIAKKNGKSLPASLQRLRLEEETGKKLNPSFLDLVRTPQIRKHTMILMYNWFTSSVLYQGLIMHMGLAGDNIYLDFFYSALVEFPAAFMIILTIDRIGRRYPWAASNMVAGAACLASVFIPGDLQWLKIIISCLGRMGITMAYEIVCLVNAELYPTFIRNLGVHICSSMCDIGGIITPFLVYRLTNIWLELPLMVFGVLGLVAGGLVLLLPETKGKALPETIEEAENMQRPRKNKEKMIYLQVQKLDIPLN
In words: ASP+-based fluorescence uptake inhibition assay, hOCT2. The data set is classed as cell-based.

Data set [4] deals with hOCT3 stably transfected HEK293 cells. The data set can be described thus: MTT cytotoxicity assay, hOCT3 cells. It is filed as cell-based, human. Particulars: for TC50 OCT3: MTT, 72 h, hOCT3 HEK293 cells, mean±SD of six experiments; for Fold increase over pcDNA5 OCT3: ratio of TC50 pcDNA5 to TC50 hOCT3 cells. For orientation: Tetrazolium assays rely on reduction of a dye to a coloured formazan, in cell work by metabolically active cells.

The target of data set [5] is T3, hOCT3 (Homo sapiens, UniProt O75751).
T3 sequence (O75751 1-556): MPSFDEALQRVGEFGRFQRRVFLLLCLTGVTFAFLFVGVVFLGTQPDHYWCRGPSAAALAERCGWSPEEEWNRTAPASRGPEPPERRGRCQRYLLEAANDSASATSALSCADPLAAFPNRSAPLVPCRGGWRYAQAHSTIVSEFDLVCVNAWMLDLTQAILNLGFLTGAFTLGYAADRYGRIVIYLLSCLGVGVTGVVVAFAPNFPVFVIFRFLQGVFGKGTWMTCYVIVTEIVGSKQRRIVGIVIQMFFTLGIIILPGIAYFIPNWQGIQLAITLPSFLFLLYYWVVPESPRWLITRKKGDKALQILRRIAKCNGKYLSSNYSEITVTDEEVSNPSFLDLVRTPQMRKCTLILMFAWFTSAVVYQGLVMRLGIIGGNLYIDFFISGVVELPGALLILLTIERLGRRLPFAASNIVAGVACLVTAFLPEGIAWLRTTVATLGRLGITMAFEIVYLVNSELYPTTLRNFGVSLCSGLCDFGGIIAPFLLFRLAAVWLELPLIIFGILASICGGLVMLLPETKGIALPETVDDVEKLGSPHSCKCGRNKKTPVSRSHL
In words: ASP+-based fluorescence uptake inhibition assay, hOCT3. The data set is classed as cell-based.

Data set [6] concerns hOCT1-3 stably transfected HEK293 cells. In words: MTT cytotoxicity assay, result stated across hOCT1-3 cells. Conditions: compared to vector-transfected HEK293 cells.
Data set [7] has as its system pcDNA5 (control) stably transfected HEK293 cells. The data set can be described thus: MTT cytotoxicity assay, pcDNA5 control cells. The data set is classed as cell-based, human. Conditions: 72 h, vector control HEK293 cells, mean±SD of six experiments.
Data set [8] deals with hOCT1 stably transfected HEK293 cells. The data set can be described thus: MTT cytotoxicity assay, hOCT1 cells. It is filed as cell-based, human. Particulars: for TC50 OCT1: MTT, 72 h, hOCT1 HEK293 cells, mean±SD of six experiments; for Fold increase over pcDNA5 OCT1: ratio of TC50 pcDNA5 to TC50 hOCT1 cells.
Data set [9] concerns the target T1, hOCT1. In words: β-Carboline uptake assay. The data set is classed as in vitro ADME. Particulars: 1 μM substrate, 30 minutes. An outline of the steps:
(§1)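 Flp-in HEK293 cells stably expressing the transporter, with empty pcDNA5/FRT vector cells as control, were grown overnight at 100 000 cells/well on poly-L-ornithine-coated plastic. Cells were washed twice with HBSS, acclimated for 10 min at 37 °C, then given 1 µM substrate in HBSS for 30 min. Uptake was stopped with three ice-cold HBSS washes. Cells were lysed in acetonitrile with internal standard, and drug was quantified by ESI-positive LC-MS/MS and normalized to total protein (BCA).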

The conditions of data set [10]: single ingestion of Ayahuasca, healthy volunteers; ref Riba et al., 2012; cited from earlier work.
Data set [11] addresses T3, hOCT3. The data set can be described thus: β-Carboline uptake assay. The data set is classed as in vitro ADME. Particulars: 1 μM substrate, 30 minutes. An outline of the steps:
as §1

For data set [12] the following is noted: human plasma; ref Ito et al., 2012; cited from earlier work.
For data set [13], the target named is T2, hOCT2. Particulars: read-out: Ki for hOCT2; hOCT2 expressed in HEK293 cells; ref Ito et al., 2012; cited from earlier work.

`Cn1c2c(c3ccccc31)CC[N+](C)=C2.[I-]` [2,9-dimethyl-4,9-dihydro-3Hβ-carbolin-2-ium, iodide] yielded an IC50 in data set [1] of 40.4 ± 2.4 µM. For the same compound, in [2], the “TC50 OCT2” value worked out at 117 ± 22 µM and the “Fold increase over pcDNA5 OCT2” value is given as 1.1 fold. In data set [3], this compound gave a concentration for half-maximal inhibition (IC50) of 0.524 ± 0.088 µM. In data set [4], the “TC50 OCT3” value came to 80.6 ± 7.2 µM and the “Fold increase over pcDNA5 OCT3” value is reported as 1.6 fold. This compound also had a half-maximal inhibitory concentration (IC50) in data set [5] of 7.3 ± 0.5 µM. Further, the “Effect of hOCT1-3 expression on cytotoxicity (in words)” value (“Effect of hOCT1-3 expression” for short) in [6] is listed as “no significant effect”. In addition, the “TC50 pcDNA5” value in [7] stood at 127 ± 18 µM. In addition, in [8], the “TC50 OCT1” value was 119 ± 33 µM and the “Fold increase over pcDNA5 OCT1” value was determined as 1.1 fold.
As for `COc1ccc2c3c([nH]c2c1)C(C)=NCC3` [Harmaline, 4,9-dihydro-7-methoxy-1-methyl-3H-pyrido[3,4-b] indole], the “Accumulation in hOCT1 transfected cells relative to vector cells” value in [9] is given as ~ 2 fold. In addition, it took 27.6 ± 3.8 µM to reach half-maximal inhibition in [1] (IC50). Moreover, the “Plasma concentration after Ayahuasca” value in data set [10] is on record as “mid to high nanomolar range”. In [2], the “TC50 OCT2” value worked out at 35.5 ± 3.8 µM and the “Fold increase over pcDNA5 OCT2” value is listed as 0.65 fold. Further, in data set [4], the “TC50 OCT3” value is 33.1 ± 8.2 µM and the “Fold increase over pcDNA5 OCT3” value was 0.69 fold. Further, the IC50 in [5] is 4.76 ± 0.46 µM. For the same compound, in data set [6], the “Effect of hOCT1-3 expression” value is on record as “no significant effect”. Besides, the “Accumulation in hOCT3 transfected cells relative to vector cells” value in data set [11] is reported as ~ 2 fold. Also, the “TC50 pcDNA5” value in data set [7] turned out to be 23.0 ± 3.6 µM. In addition, in data set [8], the “TC50 OCT1” value came to 23.0 ± 5.1 µM and the “Fold increase over pcDNA5 OCT1” value came to 1.0 fold.
Regarding `COc1ccc2c(c1)[nH]c1c(C)nccc12` [Harmine, 7-methoxy-1-methyl-9H-pyrido[3,4-b] indole], the results for the IC50 in data set [1] and in [5] were 23.1 ± 2.8 µM and 17.7 ± 1 µM, respectively. The “TC50 OCT2” value in [2] was 3.01 ± 0.41 µM. In addition, the “TC50 OCT3” value in [4] is 2.81 ± 0.23 µM. The “Effect of hOCT1-3 expression” value in [6] is recorded as “no significant effect”. In addition, the “TC50 pcDNA5” value in [7] stood at 2.87 ± 0.47 µM. The “TC50 OCT1” value in data set [8] was 2.55 ± 0.26 µM.
For `C[n+]1ccc(-c2ccccc2)cc1` [MPP+, 1-methyl-4-phenylpyridinium], in [2], the “TC50 OCT2” value is on record as 7.16±0.75 ^a μM and the “Fold increase over pcDNA5 OCT2” value came to 8.9 fold. Also, in [4], the “TC50 OCT3” value was 5.86±0.68 ^a μM and the “Fold increase over pcDNA5 OCT3” value is 10.9 fold. Besides, the “TC50 pcDNA5” value in data set [7] was found to be 63.6 ± 12.7 µM. In addition, in data set [8], the “TC50 OCT1” value is 3.88±0.38 ^a μM and the “Fold increase over pcDNA5 OCT1” value stood at 16.4 fold.
For the compound `C[n+]1ccc2c(c1)[nH]c1ccccc12.[I-]` [Norharmanium, 2-methyl-9H-β-carboline-2-ium, iodide], in data set [1], the IC50 was 70.5 ± 6.6 µM. Besides, in data set [2], the “TC50 OCT2” value was 13.4±2.4 ^a μM and the “Fold increase over pcDNA5 OCT2” value is reported as 8.9 fold. For the same compound, in [4], the “TC50 OCT3” value is on record as 10.8±1.4 ^a μM and the “Fold increase over pcDNA5 OCT3” value stood at 11.0 fold. The half-maximal inhibitory concentration (IC50) in [5] amounted to 13.1 ± 0.1 µM. Further, in [6], the “Effect of hOCT1-3 expression” value is on record as “greatly increased toxicity”. Further, the “TC50 pcDNA5” value in data set [7] stood at 119 ± 18 µM. In [8], the “TC50 OCT1” value is listed as 9.05±2.54 ^a μM and the “Fold increase over pcDNA5 OCT1” value was determined as 13.1 fold.
Consider `CN/C(=N/CCSCc1nc[nH]c1C)NC#N` [cimetidine], for which, in data set [12], the “Clinically encountered concentrations in plasma” value is 2.0 to 3.6 µM. In data set [13], the Ki is 95 to 146 µM.

One may read the IC50 as the concentration needed to halve the response being measured. A high value points to weaker potency in that assay. As a reminder, the Ki is the equilibrium dissociation constant of an inhibitor or competing ligand from its target.
